The values that follow come from publication PMC3064798 (Nucleic Acids Research, 2011).

Molecules are shown by their SMILES. Values joined by “and” are separate entries in the source; they are usually repeats but may differ in a detail not shown here. Equal values may be shown once.

Assay [1] has as its target T1, Therminator polymerase (Thermococcus sp., UniProt Q56366, A485L/D141A/E143A).
T1 sequence (Q56366 1-775 D141A/E143A/A485L): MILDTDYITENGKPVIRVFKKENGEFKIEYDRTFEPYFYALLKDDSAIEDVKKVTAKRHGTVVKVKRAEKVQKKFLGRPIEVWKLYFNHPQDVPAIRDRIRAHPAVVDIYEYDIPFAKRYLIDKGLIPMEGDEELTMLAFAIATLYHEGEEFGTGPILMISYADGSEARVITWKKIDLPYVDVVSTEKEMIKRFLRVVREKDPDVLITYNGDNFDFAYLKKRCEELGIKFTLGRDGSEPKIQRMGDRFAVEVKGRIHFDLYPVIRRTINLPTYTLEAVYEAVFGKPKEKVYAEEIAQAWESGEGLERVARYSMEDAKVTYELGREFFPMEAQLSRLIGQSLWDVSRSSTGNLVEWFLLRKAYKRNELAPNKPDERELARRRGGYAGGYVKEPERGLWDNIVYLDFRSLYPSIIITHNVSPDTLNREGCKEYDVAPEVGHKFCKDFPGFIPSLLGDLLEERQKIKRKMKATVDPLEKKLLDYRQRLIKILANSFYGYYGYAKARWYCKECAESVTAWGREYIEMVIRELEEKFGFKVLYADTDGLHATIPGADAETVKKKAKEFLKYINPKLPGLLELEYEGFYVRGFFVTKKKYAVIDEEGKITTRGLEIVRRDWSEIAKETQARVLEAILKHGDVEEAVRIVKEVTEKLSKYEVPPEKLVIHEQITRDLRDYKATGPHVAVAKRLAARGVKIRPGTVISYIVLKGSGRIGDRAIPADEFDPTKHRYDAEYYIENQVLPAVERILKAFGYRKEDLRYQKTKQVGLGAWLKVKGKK
Nature of the assay: Nucleotide selectivity. In kind it is biochemical. A digest of the protocol:
(§1)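 Base discrimination was measured by PEP assay. OligoTemplate-4 was replaced with 40 nM oligoTemplate-2 or oligoTemplate-5 to give mismatched template bases. For the T—G mismatch, 5 nM BODIPY-FL primer-3 was hybridised to 40 nM oligoTemplate-8. The selectivity ratio is the mismatched IC50 divided by the matched IC50.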

For assay [2], the target named is T1, Therminator polymerase. Nature of the assay: Weighted-sum assay for termination. The settings on record: nucleotide at 3 μM (∼1000× IC50), oligoTemplate-7. In kind it is biochemical.
For assay [3], the target named is T2, Vent(exo^−) polymerase (Thermococcus litoralis, UniProt P30317, D141A/DEL1082-1471/DEL495-1032/E143A).
T2 sequence (P30317 with tags, fused parts or gaps D141A/E143A/DEL495-1032/DEL1082-1471): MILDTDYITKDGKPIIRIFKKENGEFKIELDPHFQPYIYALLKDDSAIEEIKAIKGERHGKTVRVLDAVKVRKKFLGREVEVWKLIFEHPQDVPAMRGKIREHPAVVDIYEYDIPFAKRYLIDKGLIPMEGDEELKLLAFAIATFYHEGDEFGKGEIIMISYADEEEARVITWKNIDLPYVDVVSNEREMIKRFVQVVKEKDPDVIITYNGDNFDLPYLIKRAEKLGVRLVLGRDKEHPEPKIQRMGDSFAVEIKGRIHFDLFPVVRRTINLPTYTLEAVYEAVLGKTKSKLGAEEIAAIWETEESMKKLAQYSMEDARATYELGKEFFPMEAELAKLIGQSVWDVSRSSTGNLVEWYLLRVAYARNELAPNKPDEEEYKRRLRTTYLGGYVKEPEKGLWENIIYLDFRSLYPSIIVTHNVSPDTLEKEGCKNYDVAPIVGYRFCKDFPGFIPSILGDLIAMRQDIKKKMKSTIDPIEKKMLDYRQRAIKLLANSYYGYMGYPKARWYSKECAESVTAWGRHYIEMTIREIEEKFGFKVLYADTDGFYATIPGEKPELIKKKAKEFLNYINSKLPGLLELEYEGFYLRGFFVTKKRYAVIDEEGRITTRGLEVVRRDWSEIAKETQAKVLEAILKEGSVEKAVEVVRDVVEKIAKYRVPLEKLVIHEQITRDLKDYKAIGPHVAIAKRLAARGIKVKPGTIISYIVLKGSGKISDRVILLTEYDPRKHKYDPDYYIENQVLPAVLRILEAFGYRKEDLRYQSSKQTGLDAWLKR
Nature of the assay: Weighted-sum assay for termination. Particulars: nucleotide at 3 μM (∼1000× IC50), oligoTemplate-7. The class given is biochemical.

Assay [4] in a line: Photochemical cleavage studies. Particulars: 50 mM NaN3; 365 nm UV; incorporated in primer-1/oligoTemplate-4. The class given is physicochemical. A digest of the protocol:
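Analogs (100 nM final) were incorporated as in PEP on BODIPY-FL primer-1/oligoTemplate-4 (10 nM/80 nM). Reactions were quenched in FBD solution (20% formamide, 10 mM Na2EDTA pH 8.0, Blue Dextran) or 50 mM sodium azide. Samples were irradiated at 365 nm for various times, then iced, mixed with formamide stop solution and run on an AB 377 sequencer. DT50 is the time for 50% cleavage, from triplicates ± 1 SD.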

Assay [5] addresses T2, Vent(exo^−) polymerase. Nature of the assay: PCR of TCF1 exons 2 and 10 with TTP or HOMedUTP. The class given is biochemical. Particulars: 200 μM each dNTP. A digest of the protocol: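 Human genomic DNA (~50 ng) was amplified with 0.4 µM primer pairs and one unit of Vent(exo−). Buffer was 1× ThermoPol (20 mM Tris–HCl pH 8.8, 2 mM MgSO4, etc.) with 1 M betaine. dATP, dCTP and dGTP were at 200 μM each, with TTP or HOMedUTP. Cycling: 95°C 4 min; 35× (95°C 30 s, 59°C 30 s, 72°C 90 s); 72°C 7 min. Expected products: 602 bp (exon 2) and 670 bp (exon 10).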

Assay [6] concerns the target T2, Vent(exo^−) polymerase. The assay can be described thus: Nucleotide selectivity. In kind it is biochemical. The settings on record: each mismatch combination. In short, it runs like this:
as §1

The target in the next assay is TaqFS polymerase (Thermus aquaticus, UniProt P19821, F667Y/G46D). Nature of the assay: PEP. Particulars: TaqFS; Not Active = no visible +1 band in 377 gel image at 100 μM. In kind it is biochemical. In short, it runs like this: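 Polymerase end-point assay for single-base incorporation. 5 nM BODIPY-FL-labelled primer-1 was hybridised to 40 nM oligoTemplate-4, with the interrogation base complementary to dU. Absence of a +1 band on the 377 gel image at 100 μM counts as not active. IC50 was averaged from triplicates ± 1 SD. Incorporation bias is the analog IC50 divided by the natural-nucleotide (HOMedUTP) IC50.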
TaqFS polymerase, sequence (P19821 whole entry G46D/F667Y): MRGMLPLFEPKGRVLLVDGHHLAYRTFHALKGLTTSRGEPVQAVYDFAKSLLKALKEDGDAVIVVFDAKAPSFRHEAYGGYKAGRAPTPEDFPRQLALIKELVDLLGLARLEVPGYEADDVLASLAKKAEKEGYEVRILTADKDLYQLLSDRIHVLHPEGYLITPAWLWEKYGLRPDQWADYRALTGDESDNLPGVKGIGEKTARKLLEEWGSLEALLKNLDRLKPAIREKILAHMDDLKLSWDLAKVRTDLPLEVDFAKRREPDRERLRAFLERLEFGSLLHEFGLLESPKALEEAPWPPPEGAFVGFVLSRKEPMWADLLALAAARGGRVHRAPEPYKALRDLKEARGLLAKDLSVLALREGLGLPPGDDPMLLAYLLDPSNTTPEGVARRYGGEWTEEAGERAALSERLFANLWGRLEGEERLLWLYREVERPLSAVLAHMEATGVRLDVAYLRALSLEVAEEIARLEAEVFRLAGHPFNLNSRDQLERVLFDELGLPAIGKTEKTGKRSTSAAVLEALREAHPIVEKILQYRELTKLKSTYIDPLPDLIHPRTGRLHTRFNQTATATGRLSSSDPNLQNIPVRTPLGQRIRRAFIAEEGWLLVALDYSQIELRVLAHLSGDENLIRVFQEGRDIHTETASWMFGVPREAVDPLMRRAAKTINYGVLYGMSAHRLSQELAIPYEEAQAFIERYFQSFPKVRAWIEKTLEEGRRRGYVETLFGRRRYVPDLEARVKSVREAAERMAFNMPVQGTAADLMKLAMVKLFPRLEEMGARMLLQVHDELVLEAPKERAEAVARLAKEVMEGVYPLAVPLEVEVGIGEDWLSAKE

For assay [7], the target named is T1, Therminator polymerase. Nature of the assay: Ten cycle CRT sequencing. In kind it is biochemical. The settings on record: 3 μM; UV cleavage in 50 mM sodium azide. In short, it runs like this: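 Biotinylated oligoTemplate-7 was bound to streptavidin M-270 beads with BODIPY-FL primer-2S, then preloaded with 0.5 U Therminator in 1× ThermoPol on ice for 5 min. Each cycle: incorporation at 65°C for 5 min, W10 washes, then 365 nm UV (~0.7 W/cm2, 4× 1 min) in 50 mM azide and ThermoPol washes. After ten cycles, products were run on a 10% polyacrylamide gel (377). Band quantification gave cycle efficiency (incorporation × cleavage) and dephasing (%n–2, %n–1, %n+1).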

Assay [8] has as its target T2, Vent(exo^−) polymerase. The settings on record: cited from earlier work.

Take `Cc1cn([C@H]2C[C@H](O)[C@@H](COP(=O)(O)OP(=O)(O)OP(=O)(O)O)O2)c(=O)n(Cc2ccccc2[N+](=O)[O-])c1=O` [T.I, N^3-(2-Nitrobenzyl)-thymidine-5’-triphosphate]: the “Selectivity ratios / mismatch discrimination (in words)” value at Therminator polymerase [1] is on record as “indiscriminately against all mismatched template bases”.
On to `CC(C)[C@H](OCc1cn([C@H]2C[C@H](O)[C@@H](COP(=O)(O)OP(=O)(O)OP(=O)(O)O)O2)c(=O)[nH]c1=O)c1ccccc1[N+](=O)[O-]` [dU.IV, 5-[(S)-1-(2-Nitrophenyl)-2-methyl-propyloxy]methyl-2'-deoxyuridine-5’-triphosphate], for which the “Selectivity ratios / mismatch discrimination (in words)” value on Therminator polymerase [1] is recorded as “almost three orders of magnitude”. Further, the Weighted-sum value on Therminator polymerase [2] was 1.9 and 1.9 ± 0.2; at Vent(exo^−) polymerase [3] it was 1.7 and 1.7 ± 0.1. Moreover, the “DT50 values (time at which 50% of 2-nitrobenzyl groups were photochemically cleaved)” value in assay [4] is 1.8 s and 1.8 ± 0.1 s.
On to `O=c1[nH]c(=O)n([C@H]2C[C@H](O)[C@@H](COP(=O)(O)OP(=O)(O)OP(=O)(O)O)O2)cc1CO` [HOMedUTP, 5-hydroxymethyl-2′-deoxyuridine triphosphate], for which the “PCR product yield and size, HOMedUTP in place of TTP” value at Vent(exo^−) polymerase [5] was “Comparable yields and product size”. In addition, the “Selectivity ratio (mismatched IC50/matched IC50)” value on Vent(exo^−) polymerase [6] is listed as “greater than three orders of magnitude”.
Take `CC(C)(C)[C@H](OCc1cn([C@H]2C[C@H](O)[C@@H](COP(=O)(O)OP(=O)(O)OP(=O)(O)O)O2)c(=O)[nH]c1=O)c1ccccc1[N+](=O)[O-]` [dU.V, 5-[(S)-1-(2-nitrophenyl)-2,2-dimethyl-propyloxy]methyl-2'-deoxyuridine-5’-triphosphate]: the “Selectivity ratios / mismatch discrimination (in words)” value on Therminator polymerase [1] is listed as “almost three orders of magnitude”. Further, the “IC50 values (activity in words)” value against TaqFS polymerase is listed as “not incorporated”. Also, on Therminator polymerase [7], the “Overall signal of reaction products over the 10 CRT cycles” value is reported as “remained relatively constant”. Also, the Weighted-sum value at Therminator polymerase [2] is 1.0 and 1.0 ± 0.0; on Vent(exo^−) polymerase [3], 1.0 and 1.0 ± 0.0. Moreover, the “DT50 values (time at which 50% of 2-nitrobenzyl groups were photochemically cleaved)” value in [4] is 1.3 s and 1.3 ± 0.1 s.
Take `C=CCO[C@H]1C[C@H](n2cnc3c(N)ncnc32)O[C@@H]1COP(=O)(O)OP(=O)(O)OP(=O)(O)O` [3′-O-allyl-dATP]: on Vent(exo^−) polymerase [8], the “Incorporation by polymerase (in words)” value was “not efficiently incorporated”.
